Where “and” joins values, the source holds several entries; their conditions need not be identical. Equal entries are not always repeated.
Tests used:
[1] = […] residence time in dog at 2 mg/kg, iv; format: ADME, organism-based, Canis lupus familiaris; design: dose 2 mg/kg, route intravenous; conditions: in vivo
Procedure, shortened: (§1)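 Pharmacokinetics in fasted rat, dog and monkey, n = 3 per species. The compound was dosed at 10 mg/mL in PEG400/water (1:1, v/v). Doses were 10 mg/kg iv and po in rat, 2 mg/kg iv and po in dog, and 10 mg/kg iv and po in monkey. Clearance, Vdss, MRT and Tmax were derived from plasma profiles; oral bioavailability came from the po and iv data.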

[2] = Tmax in monkey at 10 mg/kg, po; format: ADME, organism-based, Macaca mulatta; design: dose 10 mg/kg, route oral; conditions: rhesus monkey, in vivo; procedure, shortened: as §1
Cytochrome P450 2C9 [3] = target: T1, Cytochrome P450 2C9 (Homo sapiens, UniProt P11712); test: Inhibition of CYP2C9 by HHA assay; format: ADME
[4] = Oral bioavailability in monkey at 10 mg/kg; format: ADME, organism-based, Macaca mulatta; conditions: rhesus monkey, in vivo; procedure, shortened: as §1
[5] = Volume of distribution in steady state in rat at 10 mg/kg, iv; format: ADME, organism-based; design: dose 10 mg/kg, route intravenous; conditions: in vivo, read-out: Vdss; procedure, shortened: as §1
[6] = Tmax in rat at 10 mg/kg, po; format: ADME, organism-based; design: dose 10 mg/kg, route oral; conditions: in vivo; procedure, shortened: as §1
[7] = Total clearance in monkey at 10 mg/kg, iv; format: ADME, organism-based, Macaca mulatta; design: dose 10 mg/kg, route intravenous; conditions: rhesus monkey, in vivo; procedure, shortened: as §1
[8] = target: Nuclear receptor subfamily 1 group I member 2 (Homo sapiens, UniProt O75469); test: Inhibition of PXR
Plasminogen = Plasminogen (Homo sapiens, UniProt P00747); test: Inhibition of human plasmin
Cytochrome P450 3A4 [9] = target: T2, Cytochrome P450 3A4 (Homo sapiens, UniProt P08684); test: Inhibition of CYP3A4 by HHA assay; format: ADME
Cytochrome P450 2D6 [10] = target: T3, Cytochrome P450 2D6 (Homo sapiens, UniProt P10635); test: Inhibition of CYP2D6 by HHA assay; format: ADME
[11] = Tmax in dog at 2 mg/kg, po; format: ADME, organism-based, Canis lupus familiaris; design: dose 2 mg/kg, route oral; conditions: in vivo; procedure, shortened: as §1
[12] = target: Voltage-gated inwardly rectifying potassium channel KCNH2 (Homo sapiens, UniProt Q12809); test: Inhibition of human ERG
[13] = Half life in monkey at 10 mg/kg, iv; format: ADME, organism-based, Macaca mulatta; design: dose 10 mg/kg, route intravenous; conditions: rhesus monkey, in vivo
Procedure, shortened: (§2)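 Fasted animals, n = 3 per species (rat, dog, monkey). Compound was dosed iv or po in a vehicle of 10 mg/mL in PEG400/water (1:1, v/v). Parameters reported were CLtotal, Vdss, t1/2, MRT, Cmax, Tmax and oral bioavailability.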

Cytochrome P450 2D6 [14] = target: T3, Cytochrome P450 2D6; test: Inhibition of CYP2D6; format: ADME
[15] = target: Amine oxidase [flavin-containing] A (Rattus norvegicus, UniProt P21396); test: Inhibition of rat MAO-A at 10 uM
[16] = target: Vitamin K-dependent protein C (Homo sapiens, UniProt P04070); test: Inhibition of human Activated protein C
[17] = Cmax in monkey at 10 mg/kg, po; format: ADME, organism-based, Macaca mulatta; design: dose 10 mg/kg, route oral; conditions: rhesus monkey, in vivo; procedure, shortened: as §2
[18] = Oral bioavailability in dog at 2 mg/kg; format: ADME, organism-based, Canis lupus familiaris; conditions: in vivo; procedure, shortened: as §1
[19] = Volume of distribution in steady state in monkey at 10 mg/kg, iv; format: ADME, organism-based, Macaca mulatta; design: dose 10 mg/kg, route intravenous; conditions: rhesus monkey, in vivo, read-out: Vdss; procedure, shortened: as §1
[20] = Cmax in dog at 2 mg/kg, po; format: ADME, organism-based, Canis lupus familiaris; design: dose 2 mg/kg, route oral; conditions: in vivo; procedure, shortened: as §2
Prothrombin = Prothrombin (Homo sapiens, UniProt P00734); test: Inhibition of human Thrombin
Cytochrome P450 3A4 [21] = target: T2, Cytochrome P450 3A4; test: Inhibition of CYP3A4 using BZR as substrate; format: ADME
[22] = Plasma protein binding in Sprague-Dawley rat plasma at 30 mg/kg, id; format: ADME, organism-based; design: dose 30 mg/kg, route intraduodenal; conditions: read-out: PPB (converted)
[23] = target: Tissue-type plasminogen activator (Homo sapiens, UniProt P00750); test: Inhibition of human t-PA
Cytochrome P450 2C19 [24] = target: T4, Cytochrome P450 2C19 (Homo sapiens, UniProt P33261); test: Inhibition of CYP2C19; format: ADME
[25] = […] residence time in monkey at 10 mg/kg, iv; format: ADME, organism-based, Macaca mulatta; design: dose 10 mg/kg, route intravenous; conditions: rhesus monkey, in vivo; procedure, shortened: as §1
[26] = target: T5, Voltage-gated L-type calcium channel (Rattus norvegicus, UniProt P22002+Q02485+P27732); test: Inhibition of rat L type calcium channel at verapamil site at 10 uM
[27] = Total clearance in dog at 2 mg/kg, iv; format: ADME, organism-based, Canis lupus familiaris; design: dose 2 mg/kg, route intravenous; conditions: in vivo; procedure, shortened: as §1
[28] = Half life in dog at 2 mg/kg, iv; format: ADME, organism-based, Canis lupus familiaris; design: dose 2 mg/kg, route intravenous; conditions: in vivo; procedure, shortened: as §2
[29] = Oral bioavailability in rat at 10 mg/kg; format: ADME, organism-based; conditions: in vivo; procedure, shortened: as §1
[30] = target: Amine oxidase [flavin-containing] B (Rattus norvegicus, UniProt P19643); test: Inhibition of rat MAO-B at 10 uM
Cytochrome P450 1A2 = Cytochrome P450 1A2 (Homo sapiens, UniProt P05177); test: Inhibition of CYP1A2; format: ADME
[31] = […] residence time in rat at 10 mg/kg, iv; format: ADME, organism-based; design: dose 10 mg/kg, route intravenous; conditions: in vivo; procedure, shortened: as §1
Cytochrome P450 3A4 [32] = target: T2, Cytochrome P450 3A4; test: Inhibition of CYP3A4 using BFC as a substrate; format: ADME
Cytochrome P450 2C19 [33] = target: T4, Cytochrome P450 2C19; test: Inhibition of CYP2C19 by HHA assay; format: ADME
[34] = Volume of distribution in steady state in dog at 2 mg/kg, iv; format: ADME, organism-based, Canis lupus familiaris; design: dose 2 mg/kg, route intravenous; conditions: in vivo, read-out: Vdss; procedure, shortened: as §1
[35] = Total clearance in rat at 10 mg/kg, iv; format: ADME, organism-based; design: dose 10 mg/kg, route intravenous; conditions: in vivo; procedure, shortened: as §1
[36] = target: T5, Voltage-gated L-type calcium channel; test: Inhibition of rat L type calcium channel at DHP site at 10 uM
[37] = Cmax in rat at 10 mg/kg, po; format: ADME, organism-based; design: dose 10 mg/kg, route oral; conditions: in vivo; procedure, shortened: as §2
Cytochrome P450 2C9 [38] = target: T1, Cytochrome P450 2C9; test: Inhibition of CYP2C9; format: ADME
[39] = target: Urokinase-type plasminogen activator (Homo sapiens, UniProt P00749); test: Inhibition of human u-PA
[40] = Half life in rat at 10 mg/kg, iv; format: ADME, organism-based; design: dose 10 mg/kg, route intravenous; conditions: in vivo; procedure, shortened: as §2

T1 sequence (P11712 whole entry): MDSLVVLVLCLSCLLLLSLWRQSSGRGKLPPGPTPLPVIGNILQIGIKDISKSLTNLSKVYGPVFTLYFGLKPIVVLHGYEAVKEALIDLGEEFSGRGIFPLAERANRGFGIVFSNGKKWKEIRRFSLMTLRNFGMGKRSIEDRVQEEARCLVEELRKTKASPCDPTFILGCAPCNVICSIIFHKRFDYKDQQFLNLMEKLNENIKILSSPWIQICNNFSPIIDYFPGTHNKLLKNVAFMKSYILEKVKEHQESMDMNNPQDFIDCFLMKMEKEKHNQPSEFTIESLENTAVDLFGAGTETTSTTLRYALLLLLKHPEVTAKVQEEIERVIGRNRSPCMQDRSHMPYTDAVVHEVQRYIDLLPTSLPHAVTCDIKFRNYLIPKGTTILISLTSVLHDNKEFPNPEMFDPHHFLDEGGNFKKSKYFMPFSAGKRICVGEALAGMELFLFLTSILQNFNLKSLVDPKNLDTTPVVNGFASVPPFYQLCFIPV
T2 sequence (P08684 whole entry): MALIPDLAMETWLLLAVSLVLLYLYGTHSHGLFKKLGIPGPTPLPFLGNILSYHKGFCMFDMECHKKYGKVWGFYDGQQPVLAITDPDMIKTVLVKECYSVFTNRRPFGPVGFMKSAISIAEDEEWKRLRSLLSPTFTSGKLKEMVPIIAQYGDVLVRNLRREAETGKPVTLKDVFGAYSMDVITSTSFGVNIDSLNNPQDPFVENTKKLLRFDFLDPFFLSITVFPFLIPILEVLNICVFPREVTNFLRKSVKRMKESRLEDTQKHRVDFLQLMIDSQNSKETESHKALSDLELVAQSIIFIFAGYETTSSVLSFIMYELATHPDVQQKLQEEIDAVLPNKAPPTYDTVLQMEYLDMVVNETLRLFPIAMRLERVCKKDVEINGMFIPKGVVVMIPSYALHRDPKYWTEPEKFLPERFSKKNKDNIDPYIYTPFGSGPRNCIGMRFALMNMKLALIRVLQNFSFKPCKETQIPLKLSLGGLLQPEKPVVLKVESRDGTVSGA
T4 sequence (P33261 whole entry): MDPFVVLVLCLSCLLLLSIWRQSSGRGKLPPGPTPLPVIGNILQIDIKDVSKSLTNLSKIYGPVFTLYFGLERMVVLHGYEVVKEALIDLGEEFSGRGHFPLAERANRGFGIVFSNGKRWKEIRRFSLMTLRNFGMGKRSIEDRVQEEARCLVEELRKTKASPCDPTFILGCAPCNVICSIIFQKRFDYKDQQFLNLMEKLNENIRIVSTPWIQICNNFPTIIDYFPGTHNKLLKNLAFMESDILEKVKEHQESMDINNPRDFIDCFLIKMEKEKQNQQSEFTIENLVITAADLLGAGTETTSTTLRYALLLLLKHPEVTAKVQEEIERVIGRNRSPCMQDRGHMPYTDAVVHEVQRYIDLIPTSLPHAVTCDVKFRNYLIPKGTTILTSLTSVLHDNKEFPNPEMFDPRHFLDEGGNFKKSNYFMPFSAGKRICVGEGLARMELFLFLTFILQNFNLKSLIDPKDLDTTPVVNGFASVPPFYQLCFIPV
T3 sequence (P10635 whole entry): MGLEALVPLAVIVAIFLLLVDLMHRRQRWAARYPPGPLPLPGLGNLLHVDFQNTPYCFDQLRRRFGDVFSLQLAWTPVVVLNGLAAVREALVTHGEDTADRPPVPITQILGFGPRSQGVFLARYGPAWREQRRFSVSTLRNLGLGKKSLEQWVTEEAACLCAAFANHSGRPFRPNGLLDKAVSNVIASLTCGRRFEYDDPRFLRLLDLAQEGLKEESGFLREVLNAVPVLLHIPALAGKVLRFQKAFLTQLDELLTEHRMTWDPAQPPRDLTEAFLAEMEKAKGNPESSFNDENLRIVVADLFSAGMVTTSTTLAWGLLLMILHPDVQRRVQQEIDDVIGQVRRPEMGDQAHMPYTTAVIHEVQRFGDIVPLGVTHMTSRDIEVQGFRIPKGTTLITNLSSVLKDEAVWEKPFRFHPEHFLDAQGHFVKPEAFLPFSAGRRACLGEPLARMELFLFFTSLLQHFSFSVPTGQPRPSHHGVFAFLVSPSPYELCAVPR
Sequence of Cytochrome P450 1A2 (P05177 whole entry): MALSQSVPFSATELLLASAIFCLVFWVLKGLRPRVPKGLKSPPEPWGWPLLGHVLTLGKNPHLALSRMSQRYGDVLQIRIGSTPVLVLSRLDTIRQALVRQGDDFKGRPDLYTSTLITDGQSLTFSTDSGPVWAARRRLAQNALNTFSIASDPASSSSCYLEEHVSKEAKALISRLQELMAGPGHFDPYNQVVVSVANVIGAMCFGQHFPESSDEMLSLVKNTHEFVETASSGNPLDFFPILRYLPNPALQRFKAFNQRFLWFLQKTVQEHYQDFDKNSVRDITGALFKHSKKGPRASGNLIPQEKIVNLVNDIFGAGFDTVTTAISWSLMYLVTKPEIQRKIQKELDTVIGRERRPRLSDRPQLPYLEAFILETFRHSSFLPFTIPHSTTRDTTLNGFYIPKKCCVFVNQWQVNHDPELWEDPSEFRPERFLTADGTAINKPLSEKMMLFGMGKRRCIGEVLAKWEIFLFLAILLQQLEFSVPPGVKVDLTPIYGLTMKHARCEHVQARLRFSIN
Sequence of Vitamin K-dependent protein C (P04070 43-197 limits assumed): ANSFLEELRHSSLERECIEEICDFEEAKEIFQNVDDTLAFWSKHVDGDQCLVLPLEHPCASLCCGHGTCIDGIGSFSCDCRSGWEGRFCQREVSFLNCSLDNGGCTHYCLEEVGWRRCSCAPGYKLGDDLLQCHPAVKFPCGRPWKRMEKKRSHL
Sequence of Vitamin K-dependent protein C (P04070 212-461 limits assumed): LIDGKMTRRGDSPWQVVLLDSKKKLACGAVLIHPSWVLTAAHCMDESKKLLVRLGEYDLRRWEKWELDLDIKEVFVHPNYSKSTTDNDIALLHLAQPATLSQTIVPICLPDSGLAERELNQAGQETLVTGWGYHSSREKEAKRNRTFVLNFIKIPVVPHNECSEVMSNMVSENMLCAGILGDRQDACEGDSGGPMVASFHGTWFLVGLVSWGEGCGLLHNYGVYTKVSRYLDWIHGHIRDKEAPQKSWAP
Sequence of Amine oxidase [flavin-containing] B (P19643 whole entry): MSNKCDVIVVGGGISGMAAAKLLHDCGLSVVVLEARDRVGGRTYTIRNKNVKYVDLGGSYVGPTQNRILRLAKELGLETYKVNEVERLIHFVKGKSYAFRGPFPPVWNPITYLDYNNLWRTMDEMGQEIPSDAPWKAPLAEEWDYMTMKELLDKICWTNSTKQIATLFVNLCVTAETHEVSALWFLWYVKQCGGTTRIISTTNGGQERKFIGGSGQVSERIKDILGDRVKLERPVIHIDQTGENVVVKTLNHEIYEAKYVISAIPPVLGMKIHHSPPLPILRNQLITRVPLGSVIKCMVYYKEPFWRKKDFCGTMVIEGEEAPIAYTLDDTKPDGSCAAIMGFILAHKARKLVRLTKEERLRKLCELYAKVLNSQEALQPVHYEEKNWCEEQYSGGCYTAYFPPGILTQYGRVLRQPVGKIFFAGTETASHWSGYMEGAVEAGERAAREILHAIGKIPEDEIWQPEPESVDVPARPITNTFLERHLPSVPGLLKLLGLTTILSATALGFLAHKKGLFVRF
Sequence of Tissue-type plasminogen activator (P00750 whole entry): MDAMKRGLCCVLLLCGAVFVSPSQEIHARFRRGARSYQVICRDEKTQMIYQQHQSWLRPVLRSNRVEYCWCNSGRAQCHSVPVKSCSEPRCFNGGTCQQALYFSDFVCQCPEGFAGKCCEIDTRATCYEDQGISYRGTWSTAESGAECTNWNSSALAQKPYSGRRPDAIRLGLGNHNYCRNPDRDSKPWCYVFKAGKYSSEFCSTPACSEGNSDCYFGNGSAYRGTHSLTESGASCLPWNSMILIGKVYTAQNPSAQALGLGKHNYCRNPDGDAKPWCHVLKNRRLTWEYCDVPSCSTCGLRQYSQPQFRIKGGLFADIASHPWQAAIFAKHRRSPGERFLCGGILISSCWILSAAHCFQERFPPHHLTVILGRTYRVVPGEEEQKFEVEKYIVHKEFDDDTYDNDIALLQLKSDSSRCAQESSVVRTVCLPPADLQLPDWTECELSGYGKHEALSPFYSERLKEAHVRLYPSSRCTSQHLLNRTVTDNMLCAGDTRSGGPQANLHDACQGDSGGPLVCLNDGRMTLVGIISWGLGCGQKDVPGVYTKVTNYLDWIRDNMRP
Sequence of Plasminogen (P00747 97-580 limits assumed): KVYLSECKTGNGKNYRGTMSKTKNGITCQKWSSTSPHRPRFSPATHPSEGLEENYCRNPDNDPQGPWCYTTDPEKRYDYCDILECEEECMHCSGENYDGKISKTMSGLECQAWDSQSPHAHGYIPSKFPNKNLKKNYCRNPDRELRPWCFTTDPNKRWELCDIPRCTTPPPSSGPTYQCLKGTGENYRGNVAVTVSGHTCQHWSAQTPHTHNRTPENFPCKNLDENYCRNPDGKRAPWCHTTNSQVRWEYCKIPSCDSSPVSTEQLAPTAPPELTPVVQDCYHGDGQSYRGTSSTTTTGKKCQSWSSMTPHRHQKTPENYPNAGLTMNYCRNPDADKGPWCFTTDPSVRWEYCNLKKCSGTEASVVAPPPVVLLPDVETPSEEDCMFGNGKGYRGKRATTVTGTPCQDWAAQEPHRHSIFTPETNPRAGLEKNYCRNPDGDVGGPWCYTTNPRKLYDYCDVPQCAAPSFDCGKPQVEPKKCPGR
Sequence of Plasminogen (P00747 581-810 limits assumed): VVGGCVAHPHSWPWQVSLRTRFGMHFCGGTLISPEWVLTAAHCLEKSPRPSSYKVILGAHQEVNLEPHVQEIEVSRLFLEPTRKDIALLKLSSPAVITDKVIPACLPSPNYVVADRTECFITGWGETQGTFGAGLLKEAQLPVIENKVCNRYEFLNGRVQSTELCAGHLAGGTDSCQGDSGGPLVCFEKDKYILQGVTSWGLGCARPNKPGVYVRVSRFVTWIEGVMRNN

MRT [1]: 9 h | Tmax [2]: 1.8 h | IC50 (Cytochrome P450 2C9 [3]): > 200 µM | bioavailability [4]: 28% | Vd [5]: 3.3 L/kg | Tmax [6]: 36 min | clearance [7]: 11 mL/min/kg | Activity [8]: Not Active | Ki (Plasminogen): > 16 µM | IC50 (Cytochrome P450 3A4 [9]): > 200 µM | IC50 (Cytochrome P450 2D6 [10]): > 200 µM | Tmax [11]: 1.3 h | half-life [13]: 840 min | IC50 (Cytochrome P450 2D6 [14]): > 40 µM | Activity [15]: Not Active | Ki [16]: > 18 µM | Cmax [17]: 2100 ng/mL | bioavailability [18]: 77% | Vd [19]: 2.3 L/kg | Cmax [20]: 2800 ng/mL | Ki (Prothrombin): 2300 nM | IC50 (Cytochrome P450 3A4 [21]): > 40 µM | fraction unbound [22]: 0.28 | Ki [23]: 665 nM | IC50 (Cytochrome P450 2C19 [24]): 51 µM and 40 µM | MRT [25]: 4 h | Activity [26]: Not Active | clearance [27]: 1.9 mL/min/kg | half-life [28]: 516 min | bioavailability [29]: 55% | Activity [30]: Not Active | IC50 (Cytochrome P450 1A2): > 40 µM | MRT [31]: 2 h | IC50 (Cytochrome P450 3A4 [32]): 39 µM | IC50 (Cytochrome P450 2C19 [33]): > 200 µM | Vd [34]: 0.96 L/kg | clearance [35]: 27 mL/min/kg | Activity [36]: Not Active | Cmax [37]: 2200 ng/mL | IC50 (Cytochrome P450 2C9 [38]): 43 µM and > 40 µM | Ki [39]: > 7.8 µM | half-life [40]: 96 min
SMILES: Cc1cc2cc(N=C(NC(=O)c3ccc(C(=O)N(C)C)nc3)N[C@H]3CCCCN(CC(=O)N4CCCC4)C3=O)ccc2o1
Activity [12]: Not Active
